# Measured values from ChEMBL document CHEMBL4732057, “Design, synthesis and biological evaluation of second-generation benzoylpiperidine derivatives as reversible monoacylglycerol lipase (MAGL) inhibitors” (Eur J Med Chem, 2021).
# Biological target: Cannabinoid receptor 2 (Homo sapiens, UniProt P34972)
# Test: Displacement of [3H]CP55940 from human CB2 receptor at 10 uM incubated for 90 mins by radioligand binding assay
# Outline: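 Membranes expressing hCB1 or hCB2 in 50 mM Tris-HCl, 2.5 mM EDTA, 5 mM MgCl2, 0.5% BSA, pH 7.4, incubated with compound and 0.5 nM [3H]CP55,940 for 90 min at 30 °C. Nonspecific binding with 10 µM […]; filtered and counted. Screening at 10 µM; two experiments in triplicate.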
# Sequence of Cannabinoid receptor 2 (P34972 whole entry): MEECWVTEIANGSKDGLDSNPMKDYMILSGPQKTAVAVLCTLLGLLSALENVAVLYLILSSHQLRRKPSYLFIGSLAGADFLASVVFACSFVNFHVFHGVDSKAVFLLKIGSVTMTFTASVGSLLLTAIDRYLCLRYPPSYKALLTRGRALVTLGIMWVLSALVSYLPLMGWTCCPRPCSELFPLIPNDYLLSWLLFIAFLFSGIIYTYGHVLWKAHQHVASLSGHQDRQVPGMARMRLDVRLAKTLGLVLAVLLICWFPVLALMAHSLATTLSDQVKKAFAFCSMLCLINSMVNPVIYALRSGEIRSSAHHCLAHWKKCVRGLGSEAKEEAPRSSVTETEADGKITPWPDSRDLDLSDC
row,inhibition,SMILES
1,< 10%,O=C(c1ccc(Sc2ccccc2)cc1)C1CCN(C(=O)c2cc(O)ccc2F)CC1
2,< 10%,O=C(c1ccc(Cc2ccccc2)cc1)C1CCN(C(=O)c2cc(O)ccc2F)CC1
3,< 10%,O=C(c1ccc(Sc2ccccc2)cc1)C1CCN(C(=O)c2cc(O)c(F)cc2F)CC1
4,< 10%,O=C(c1ccc(Cc2ccccc2)cc1)C1CCN(C(=O)c2cc(O)c(F)cc2F)CC1
